Assay results reported in the EternaBench riboswitch data.

Tested on: MS2 coat protein
Assay: apparent Kd, MS2 coat protein; higher = weaker binding; RNA-MaP array
How it was run: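 Incubations were done at room temperature with fluorescently labeled MS2 coat protein at 1.5 nM to 3 μM and designed RNAs transcribed on an Illumina sequencing chip from sequenced DNA templates, with or without input ligand. Apparent Kd is the median of binding curves fitted for each cluster. Designs with fewer than 10 measured clusters were excluded.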

[1] = designed as: OFF switch for flavin mononucleotide, no ligand
[2] = ligand present: flavin mononucleotide, designed as: OFF switch for flavin mononucleotide
[3] = designed as: ON switch for flavin mononucleotide, no ligand
[4] = ligand present: flavin mononucleotide, designed as: ON switch for flavin mononucleotide
[5] = designed as: OFF switch for tryptophan, no ligand
[6] = ligand present: tryptophan, designed as: OFF switch for tryptophan
[7] = designed as: OFF switch for theophylline, no ligand
[8] = ligand present: theophylline, designed as: OFF switch for theophylline

## UAUGUACGUAGGGACAUGAGGAUCACCCAUGUGGUCCGUAUUAGAAGGACGAAUACCGAUAAAACGUAGGAUAUAAUAACUCCG
[1]
  apparent Kd: 134 nM
[2]
  apparent Kd: 148 nM

## UAUGUCGCCGAAGAUACCAGCCUGGCAAGCAACAUGAGGAUCACCCAUGUAAUUACUUAUGGCCCUUGGCAGCUUCAAAUAGAGC
Designed as: ON switch for theophylline, no ligand
  apparent Kd: 11.4 nM
Ligand present: theophylline, designed as: ON switch for theophylline
  apparent Kd: 11.8 nM

## UAUUUUGCGAAGAAGGAAGCCUCACUGGAAUGCUUAGGAUAUUCUCGCGUGGAGCACAUGCACAUGAGGAUCACCCAUGUACCG
[3]
  apparent Kd: 28.7 nM
[4]
  apparent Kd: 20.1 nM

## UCAACACAUGAGGAUCACCCAUGUUAUACUAGGGUAGGAUAUGACGUAGUGAAGUGCUCUUCAGAAGGACCAUGGG
[3]
  apparent Kd: 64.7 nM
[4]
  apparent Kd: 30.1 nM

## UCACAACUAGGAUAUUUAGUGCUAUACAUGAGGAUCACCCAUGUCGUGUGCACUAGUACGAAAGAAGGAGUUAUCG
[1]
  apparent Kd: 5.09 nM
[2]
  apparent Kd: 5.21 nM

## UCACUACAGUAGAAGGUAGGUACAUGAGGAUCACCCAUGUGGUAGGGAGAUUUACACUGUUUCGCUAAGGAUAUACUGGCCAAU
[1]
  apparent Kd: 207 nM
[2]
  apparent Kd: 125 nM

## UCACUUGUCUAGAAGGGUCGGCACAUGAGGAUCACCCAUGUAAAUGGCUGGUUCAAAUAAUUUUGACAGGAUAUAGAGAGCACU
[1]
  apparent Kd: 16.6 nM
[2]
  apparent Kd: 50.4 nM

## UCAGUUCAAGGAUAUACAUGAGGAUCACCCAUGUACCGCAAUGUAGAAAAGUGACGUAGUAGAAGGUGAAACGA
[1]
  apparent Kd: 23.6 nM
[2]
  apparent Kd: 21 nM

## UCCUCGUAUUAAGGAUAUAGAAAAGUCACAUGAGGAUCACCCAUGUCUAAGGACGCACUAUGAGUCUAGAAGGUAAUCCGGAAU
[3]
  apparent Kd: 78.9 nM
[4]
  apparent Kd: 65.5 nM

## UCGAUAAGAGGAUAUACGUGAUAGUUCUCCUCCCUAUGACUACAUGAGGAUCACCCAUGUAGAAGGCUUAACGG
[1]
  apparent Kd: 6.31 nM
[2]
  apparent Kd: 6.54 nM

## UCUUCGUUGGCGUCACAAUUCAUGCAAUGCCGAGGACCGGUACGGCCGCCACUCGGACUAAUACAUGAGGAUCACCCAUGUCGUG
[5]
  apparent Kd: 123 nM
[6]
  apparent Kd: 102 nM

## UGAAAUUACGGAGGAUAUCUAUUUACAUGAGGAUCACCCAUGUCCCAGCUACUGCUAUUAUCCGCAGAGAAGGCCGGUGAGUCC
[3]
  apparent Kd: 171 nM
[4]
  apparent Kd: 105 nM

## UGCAAUGGGUGAGGAUAUACCCACACACAUGAGGAUCACCCAUGUUUCACAAAGGUGAUGACGCGGUAGAAGGCACAAUCCACU
[3]
  apparent Kd: 268 nM
[4]
  apparent Kd: 98.1 nM

## UGGACGCAACGAGCACGAGGUCGGCAGCUACGAGGACCGGUACGGCCGCCACUCGAGUUACGACAUGAGGAUCACCCAUGUAAGG
[5]
  apparent Kd: 41.6 nM
[6]
  apparent Kd: 178 nM

## UGGACUGUGACAUGAGGAUCACCCAUGUAAAUAAUUCCGCAUAGAAGGGUCCAACGUAAAUGAAGACAGGAUAUAUGGGAGCGU
[3]
  apparent Kd: 45.4 nM
[4]
  apparent Kd: 24 nM

## UGGUGCCCUGUAUACAUUGUAAUCCUAAUGCGAGGACCGGUACGGCCGCCACUCGUUGCGGAACAUGAGGAUCACCCAUGUAACA
[5]
  apparent Kd: 18.3 nM
[6]
  apparent Kd: 16.6 nM

## UGUAUCUCGCAGAAGGCAGGUUAAGCAACAAACUGAGGAUAUGCGUAUACAUGAGGAUCACCCAUGUUCACUGAUCGCAAAUUC
[1]
  apparent Kd: 14.8 nM
[2]
  apparent Kd: 102 nM

## UGUCAAUCGCCGGAUACCAGCCUAACUGAAGGAAAUCUAAACAUGAGGAUCACCCAUGUAGGCCCUUGGCAGCCGAGUAAGUACA
[7]
  apparent Kd: 40.3 nM
[8]
  apparent Kd: 125 nM

## UGUCAGGUCCAUAACAUGAGGAUCACCCAUGUAAGGCAUGAGCAGGAUAUCAAAAGUCGUAAGACAGAGAAGGGCUAAAUGACC
[1]
  apparent Kd: 7 nM
[2]
  apparent Kd: 7.51 nM

## UGUUUGGCUUCCUUUACAUGAGGAUCACCCAUGUUAUGUAAUUAGGAUAUCCAUGUGAGAUGGUUGGAGAAGGAAUGCAUGACG
[1]
  apparent Kd: 27 nM
[2]
  apparent Kd: 33 nM

## UUACGGCCGGAAGGAUAUUGUGGCUCCGGAGUAACAUGAGGAUCACCCAUGUGAAUCAAACACAACAAGAAGGUCCCAAAUAGG
[3]
  apparent Kd: 15.9 nM
[4]
  apparent Kd: 15.5 nM

## UUCUUACAUGAGGAUCACCCAUGUCUACACCCUACAGGAUAUGAUGCGGUGAAGACCAAUUCAGAAGGGUAAGGUC
[3]
  apparent Kd: 84.1 nM
[4]
  apparent Kd: 22.9 nM

## UUGAUAGCAGGAUAUACAUGAGGAUCACCCAUGUACAGGCAAAAGGGAACUGACCCACGUAGAAGGGCUUCGCA
[1]
  apparent Kd: 10.8 nM
[2]
  apparent Kd: 21 nM

## UUGAUCGCUCAGAAGGACGCGCAGGACCAAGCCGUAGGAUAUGACGAAUGCUAACGGAGUCCACAUGAGGAUCACCCAUGUGCA
[3]
  apparent Kd: 65.2 nM
[4]
  apparent Kd: 18.9 nM

## UUGCAUUCUAAUCCUCUUACGACAUGAGGAUCACCCAUGUGUCAGGAUAUUCGAGAAGGAGCGACGAAGAAGGGACUAAUACAC
[1]
  apparent Kd: 40.7 nM
[2]
  apparent Kd: 32.8 nM

## UUGGAUGAAGGAGUGAAAAGCAACUCAGAUACCAGUCUGAGUAAUGACCCUUGGCAGCUGAGAACAUGAGGAUCACCCAUGUGAC
[7]
  apparent Kd: 15.2 nM
[8]
  apparent Kd: 32.2 nM
